Source: ChEMBL document CHEMBL1154611 (J Med Chem, 2009)
pEC50, pIC50: −log10 of the molar value. ≈ marks a conversion by molar mass, not a printed value. Calls of active or inactive are those of the source. The calls are words filed in the database; no cut-off is given here.

Tests used:
[1] = biological target: Motilin receptor (Oryctolagus cuniculus) (UniProt A5A4K8); experiment: Agonist activity at motilin receptor in rabbit smooth muscle assessed as tachyphylaxis at EC90 concentration after 4th dose; type: functional
Procedure, shortened: (§1)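 Rabbit smooth muscle contractility assay. EC50 is the concentration giving 50% of the maximal possible contraction. Tachyphylaxis is the % contractile response to an EC90 drug concentration after three cycles of administration and washout.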

Motilin receptor = Motilin receptor (Oryctolagus cuniculus, UniProt A5A4K8); experiment: Agonist activity at motilin receptor in rabbit smooth muscle assessed as maximal possible tissue contraction; type: functional; procedure, shortened: as §1
Streptococcus pneumoniae [2] = experiment: Antibacterial activity against erythromycin-sensitive Streptococcus pneumoniae ATCC 6301; type: functional
Procedure, shortened: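 MIC, the minimal growth inhibitory concentration, was determined in routine screening against the highly erythromycin-sensitive strain Streptococcus pneumoniae ATCC6301.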

hERG (KCNH2) [3] = biological target: T1, hERG (KCNH2) (Homo sapiens, UniProt Q12809); experiment: Inhibition of human ERG expressed in HEK cells at 300 uM; type: cell-based, HEK293; conditions: HEK cells expressing human ERG
[4] = biological target: Voltage-gated inwardly rectifying potassium channel KCNH2 (Homo sapiens, UniProt Q12809); experiment: Inhibition of human ERG expressed in HEK cells; type: cell-based, HEK293
hERG (KCNH2) [5] = biological target: T1, hERG (KCNH2); experiment: Inhibition of human ERG expressed in HEK cells at 30 uM; type: cell-based, HEK293; conditions: HEK cells expressing human ERG
[6] = Ratio of IC50 for human ERG to EC50 for rabbit motilin receptor agonism; type: functional
Procedure, shortened: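 The motilin EC50 came from the rabbit smooth muscle contraction assay, and the ratio of the two served as a cardiovascular safety predictor.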

Corynebacterium sp. = experiment: Antimicrobial activity against Corynebacterium sp.; type: functional, organism-based
Procedure, shortened: (§2)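 MIC was determined across a panel of about 200 clinical isolates from a variety of specimens held in a university clinical microbiology collection, with about 10 isolates per species. The panel covers gut flora and organisms commonly known to develop antibiotic resistance.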

Staphylococcus aureus = experiment: Antimicrobial activity against Staphylococcus aureus; type: functional, organism-based; procedure, shortened: as §2
Moraxella catarrhalis = experiment: Antimicrobial activity against Moraxella catarrhalis; type: functional, organism-based; procedure, shortened: as §2
Staphylococcus = experiment: Antimicrobial activity against Staphylococcus coagulase; type: functional, organism-based; procedure, shortened: as §2
Corynebacterium jeikeium = experiment: Antimicrobial activity against Corynebacterium jeikeium; type: functional, organism-based; procedure, shortened: as §2
Clostridium perfringens = experiment: Antimicrobial activity against Clostridium perfringens; type: functional, organism-based
Procedure, shortened: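 MIC determined across a panel of about 200 clinical strains that represent gut flora and species known to develop antibiotic resistance. The panel included about 10 Clostridium perfringens isolates, taken from a variety of clinical specimens and held in the University of Rochester Medical Center clinical microbiology collection.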

Proteus mirabilis = experiment: Antimicrobial activity against Proteus mirabilis; type: functional, organism-based; procedure, shortened: as §2
Streptococcus pyogenes = experiment: Antimicrobial activity against Streptococcus pyogenes; type: functional, organism-based; procedure, shortened: as §2
Lactobacillus sp. = experiment: Antimicrobial activity against Lactobacillus sp.; type: functional, organism-based; procedure, shortened: as §2
Micrococcus luteus = experiment: Antimicrobial activity against Micrococcus luteus; type: functional, organism-based; procedure, shortened: as §2
Escherichia coli = experiment: Antimicrobial activity against Escherichia coli; type: functional, organism-based; procedure, shortened: as §2
Streptococcus pneumoniae [7] = experiment: Antimicrobial activity against Streptococcus pneumoniae; type: functional, organism-based; procedure, shortened: as §2
Bacteroides fragilis = experiment: Antimicrobial activity against Bacteroides fragilis; type: functional, organism-based; procedure, shortened: as §2
Enterococcus faecium = experiment: Antimicrobial activity against Enterococcus faecium; type: functional, organism-based; procedure, shortened: as §2
Klebsiella pneumoniae = experiment: Antimicrobial activity against Klebsiella pneumoniae; type: functional, organism-based; procedure, shortened: as §2
Haemophilus influenzae = experiment: Antimicrobial activity against Haemophilus influenzae; type: functional, organism-based; procedure, shortened: as §2
Enterococcus faecalis = experiment: Antimicrobial activity against Enterococcus faecalis; type: functional, organism-based; procedure, shortened: as §2
Streptococcus equinus = experiment: Antimicrobial activity against Streptococcus bovis; type: functional, organism-based; procedure, shortened: as §2
Cutibacterium acnes = experiment: Antimicrobial activity against Propionibacterium acnes; type: functional, organism-based
Clostridioides difficile = experiment: Antimicrobial activity against Clostridium difficile; type: functional, organism-based; procedure, shortened: as §2

Chain of Motilin receptor (Oryctolagus cuniculus) (A5A4K8 as listed by the source): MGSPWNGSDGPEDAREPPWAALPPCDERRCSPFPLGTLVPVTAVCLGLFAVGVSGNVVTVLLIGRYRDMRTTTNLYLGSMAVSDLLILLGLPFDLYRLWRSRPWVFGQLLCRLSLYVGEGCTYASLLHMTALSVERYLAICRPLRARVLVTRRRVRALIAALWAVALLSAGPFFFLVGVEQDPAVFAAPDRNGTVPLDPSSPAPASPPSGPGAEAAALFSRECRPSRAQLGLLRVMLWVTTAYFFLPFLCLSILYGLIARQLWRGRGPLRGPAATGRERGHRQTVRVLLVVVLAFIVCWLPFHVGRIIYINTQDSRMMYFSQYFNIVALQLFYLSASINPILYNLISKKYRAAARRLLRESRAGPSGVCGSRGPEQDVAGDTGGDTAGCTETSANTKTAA
Chain of Motilin receptor (A5A4K8 whole entry): as the sequence (A5A4K8 as listed by the source) above
T1 sequence (Q12809 whole entry): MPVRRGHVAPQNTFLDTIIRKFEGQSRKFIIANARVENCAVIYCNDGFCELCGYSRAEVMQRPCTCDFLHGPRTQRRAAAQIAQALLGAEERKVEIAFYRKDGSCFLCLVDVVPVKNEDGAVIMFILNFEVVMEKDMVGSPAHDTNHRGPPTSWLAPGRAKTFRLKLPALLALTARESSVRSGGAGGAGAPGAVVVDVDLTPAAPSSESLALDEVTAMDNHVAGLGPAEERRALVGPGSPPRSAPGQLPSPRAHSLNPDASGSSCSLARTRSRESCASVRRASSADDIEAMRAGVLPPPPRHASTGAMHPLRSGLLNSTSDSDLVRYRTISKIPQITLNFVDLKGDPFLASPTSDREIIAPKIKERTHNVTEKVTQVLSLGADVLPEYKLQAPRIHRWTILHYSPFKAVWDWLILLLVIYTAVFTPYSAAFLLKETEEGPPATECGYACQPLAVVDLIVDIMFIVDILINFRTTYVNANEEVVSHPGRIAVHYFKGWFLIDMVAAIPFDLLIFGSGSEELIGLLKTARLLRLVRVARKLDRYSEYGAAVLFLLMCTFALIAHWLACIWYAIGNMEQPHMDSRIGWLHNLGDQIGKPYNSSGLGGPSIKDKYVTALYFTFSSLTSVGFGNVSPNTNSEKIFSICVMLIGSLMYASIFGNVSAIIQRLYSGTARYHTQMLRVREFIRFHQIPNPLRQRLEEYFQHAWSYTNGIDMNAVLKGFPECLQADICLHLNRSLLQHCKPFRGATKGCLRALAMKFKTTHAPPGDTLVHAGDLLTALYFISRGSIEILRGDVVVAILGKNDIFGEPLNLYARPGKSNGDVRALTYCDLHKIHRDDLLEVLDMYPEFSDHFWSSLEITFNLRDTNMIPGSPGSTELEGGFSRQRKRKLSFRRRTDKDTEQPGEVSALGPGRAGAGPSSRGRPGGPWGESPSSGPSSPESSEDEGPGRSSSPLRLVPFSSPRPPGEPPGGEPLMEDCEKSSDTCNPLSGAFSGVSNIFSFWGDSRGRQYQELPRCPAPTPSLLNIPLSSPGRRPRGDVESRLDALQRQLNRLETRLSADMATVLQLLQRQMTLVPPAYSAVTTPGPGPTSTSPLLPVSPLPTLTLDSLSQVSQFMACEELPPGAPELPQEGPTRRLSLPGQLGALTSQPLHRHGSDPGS
Chain of Voltage-gated inwardly rectifying potassium channel KCNH2 (Q12809 whole entry): as above

CC[C@H]1OC(=O)[C@H](C)[C@@H](O[C@H]2C[C@@](C)(OC)CC(C)O2)[C@H](C)[C@@H](O[C@@H]2O[C@H](C)C[C@H](N(C)CC)[C@H]2O)C2(C)CC(C)=C(O2)[C@H](C)[C@@H](O)[C@H]1C (single isomer, unassigned)
Activity [1]: 22%
pEC50 (Motilin receptor): 8.15
MIC (Streptococcus pneumoniae [2]): 64 µg/mL (≈ 91.7 µM)
inhibition at 300 µM (hERG (KCNH2) [3]): 100%

CC[C@H]1OC(=O)[C@H](C)[C@@H](O[C@H]2C[C@@](C)(OC)[C@@H](O)[C@H](C)O2)[C@H](C)[C@@H](O[C@@H]2O[C@H](C)C[C@H](N(C)C(C)C)[C@H]2O)[C@](C)(O)C[C@@H](C)[C@H](O)[C@H](C)[C@@H](O)[C@]1(C)O [3 9-DIHYDRO-N-DESMETHYL-N-ISOPROPYLERYTHROMYCIN A]
pIC50 [4]: 5.00
Activity [1]: 85%
pEC50 (Motilin receptor): 6.59
MIC (Streptococcus pneumoniae [2]): 32 µg/mL (≈ 41.9 µM)
inhibition at 300 µM (hERG (KCNH2) [3]): 100%
inhibition at 30 µM (hERG (KCNH2) [5]): 80%
Ratio IC50/EC50 [6]: 38

CC[C@H]1OC(=O)[C@H](C)[C@@H](O[C@H]2C[C@@](C)(OC)[C@@H](O)[C@H](C)O2)[C@H](C)[C@@H](O[C@@H]2O[C@H](C)C[C@H](N(C)C(C)C)[C@H]2O)[C@](C)(O)C[C@@H](C)[C@H](OCC(=O)NC2CCOCC2)[C@H](C)[C@@H](O)[C@]1(C)O
Activity [1]: 88%
pEC50 (Motilin receptor): 6.92
MIC (Streptococcus pneumoniae [2]): > 128 µg/mL
inhibition at 300 µM (hERG (KCNH2) [3]): 67%
inhibition at 30 µM (hERG (KCNH2) [5]): 23%

CC[C@H]1OC(=O)[C@H](C)[C@@H](O[C@H]2C[C@@](C)(OC)[C@@H](O)[C@H](C)O2)[C@H](C)[C@@H](O[C@@H]2O[C@H](C)C[C@H](N(C)C(C)C)[C@H]2O)[C@](C)(O)C[C@@H](C)[C@H](OCC(=O)Nc2ccncn2)[C@H](C)[C@@H](O)[C@]1(C)O
Activity [1]: 63%
pEC50 (Motilin receptor): 7.60
inhibition at 300 µM (hERG (KCNH2) [3]): 60%
inhibition at 30 µM (hERG (KCNH2) [5]): 16%

CC[C@H]1OC(=O)[C@H](C)[C@@H](O[C@H]2C[C@@](C)(OC)[C@@H](O)[C@H](C)O2)[C@H](C)[C@@H](O[C@@H]2O[C@H](C)C[C@H](N(C)C(C)C)[C@H]2O)[C@](C)(O)C[C@@H](C)[C@H](OCC(=O)NC)[C@H](C)[C@@H](O)[C@]1(C)O
Activity (Corynebacterium sp.): inactive
Activity (Staphylococcus aureus): inactive
Activity (Moraxella catarrhalis): inactive
Activity (Staphylococcus): inactive
Activity (Corynebacterium jeikeium): inactive
Activity (Clostridium perfringens): inactive
Activity [1]: 89%
Activity (Proteus mirabilis): inactive
Activity (Streptococcus pyogenes): inactive
Activity (Lactobacillus sp.): inactive
Activity (Micrococcus luteus): inactive
pEC50 (Motilin receptor): 7.24
MIC (Streptococcus pneumoniae [2]): > 128 µg/mL
Activity (Escherichia coli): inactive
Activity (Streptococcus pneumoniae [7]): inactive
Activity (Bacteroides fragilis): inactive
Activity (Enterococcus faecium): inactive
Activity (Klebsiella pneumoniae): inactive
Activity (Haemophilus influenzae): inactive
Activity (Enterococcus faecalis): inactive
Activity (Streptococcus equinus): inactive
Activity (Cutibacterium acnes): inactive
Activity (Clostridioides difficile): inactive

CC[C@H]1OC(=O)[C@H](C)[C@@H](O[C@H]2C[C@@](C)(OC)[C@@H](O)[C@H](C)O2)[C@H](C)[C@@H](O[C@@H]2O[C@H](C)C[C@H](N(C)C(C)C)[C@H]2O)[C@](C)(O)C[C@@H](C)[C@H](OCC(=O)NC)[C@H](C)[C@@H](O)[C@H]1C
Activity [1]: 86%
pEC50 (Motilin receptor): 7.05
inhibition at 300 µM (hERG (KCNH2) [3]): 67%
inhibition at 30 µM (hERG (KCNH2) [5]): 21%

CC[C@H]1OC(=O)[C@H](C)[C@@H](O[C@H]2C[C@@](C)(OC)[C@@H](O)[C@H](C)O2)[C@H](C)[C@@H](O[C@@H]2O[C@H](C)C[C@H](N(C)C(C)C)[C@H]2O)[C@](C)(O)C[C@@H](C)[C@H](OCC(=O)NC2CC2)[C@H](C)[C@@H](O)[C@]1(C)O
Activity [1]: 82%
pEC50 (Motilin receptor): 7.51
MIC (Streptococcus pneumoniae [2]): 128 µg/mL (≈ 149 µM)
inhibition at 300 µM (hERG (KCNH2) [3]): 60%
inhibition at 30 µM (hERG (KCNH2) [5]): 23%

CC[C@H]1OC(=O)[C@H](C)[C@@H](O[C@H]2C[C@@](C)(OC)[C@@H](O)[C@H](C)O2)[C@H](C)[C@@H](O[C@@H]2O[C@H](C)C[C@H](N(C)C)[C@H]2O)[C@](C)(O)C[C@@H](C)C(=O)[C@H](C)[C@@H](O)[C@]1(C)O [ERYTHROMYCIN]
Activity [1]: 97%
pEC50 (Motilin receptor): 5.92
MIC (Streptococcus pneumoniae [2]): 0.0025 µg/mL (≈ 0.00341 µM)

CC[C@H]1OC(=O)[C@H](C)[C@@H](O[C@H]2C[C@@](C)(OC)[C@@H](O)[C@H](C)O2)[C@H](C)[C@@H](O[C@@H]2O[C@H](C)C[C@H](N(C)C(C)C)[C@H]2O)[C@](C)(O)C[C@@H](C)[C@H](OCC(=O)NCCO)[C@H](C)[C@@H](O)[C@]1(C)O
Activity [1]: 87%
pEC50 (Motilin receptor): 6.92
MIC (Streptococcus pneumoniae [2]): 128 µg/mL (≈ 148 µM)
inhibition at 300 µM (hERG (KCNH2) [3]): 68%
inhibition at 30 µM (hERG (KCNH2) [5]): 29%

CCNC(=O)CO[C@@H]1[C@H](C)[C@@H](O)[C@](C)(O)[C@@H](CC)OC(=O)[C@H](C)[C@@H](O[C@H]2C[C@@](C)(OC)[C@@H](O)[C@H](C)O2)[C@H](C)[C@@H](O[C@@H]2O[C@H](C)C[C@H](N(C)C(C)C)[C@H]2O)[C@](C)(O)C[C@H]1C
Activity [1]: 89%
pEC50 (Motilin receptor): 7.17
MIC (Streptococcus pneumoniae [2]): > 128 µg/mL
inhibition at 300 µM (hERG (KCNH2) [3]): 75%
inhibition at 30 µM (hERG (KCNH2) [5]): 24%

CC[C@H]1OC(=O)[C@H](C)[C@@H](O[C@H]2C[C@@](C)(OC)[C@@H](O)[C@H](C)O2)[C@H](C)[C@@H](O[C@@H]2O[C@H](C)C[C@H](N(C)C(C)C)[C@H]2O)[C@](C)(O)C[C@@H](C)[C@H](OCC(=O)N(C)C)[C@H](C)[C@@H](O)[C@]1(C)O
Activity [1]: 95%
pEC50 (Motilin receptor): 6.18
inhibition at 300 µM (hERG (KCNH2) [3]): 29%
inhibition at 30 µM (hERG (KCNH2) [5]): 8%

CC[C@H]1OC(=O)[C@H](C)[C@@H](O[C@H]2C[C@@](C)(OC)[C@@H](O)[C@H](C)O2)[C@H](C)[C@@H](O[C@@H]2O[C@H](C)C[C@H](N(C)C(C)C)[C@H]2O)[C@](C)(O)C[C@@H](C)[C@H](OCC(=O)NC2CCC2)[C@H](C)[C@@H](O)[C@]1(C)O
Activity [1]: 75%
pEC50 (Motilin receptor): 7.55
MIC (Streptococcus pneumoniae [2]): 128 µg/mL (≈ 146 µM)
inhibition at 300 µM (hERG (KCNH2) [3]): 100%
inhibition at 30 µM (hERG (KCNH2) [5]): 64%

CC[C@H]1OC(=O)[C@H](C)[C@@H](O[C@H]2C[C@@](C)(OC)[C@@H](O)[C@H](C)O2)[C@H](C)[C@@H](O[C@@H]2O[C@H](C)C[C@H](N(C)C(C)C)[C@H]2O)[C@](C)(O)C[C@@H](C)[C@H](OCCCC(=O)NC)[C@H](C)[C@@H](O)[C@]1(C)O
Activity [1]: 79%
pEC50 (Motilin receptor): 7.08
MIC (Streptococcus pneumoniae [2]): 128 µg/mL (≈ 148 µM)
inhibition at 300 µM (hERG (KCNH2) [3]): 56%
inhibition at 30 µM (hERG (KCNH2) [5]): 13%

CC[C@H]1OC(=O)[C@H](C)[C@@H](O[C@H]2C[C@@](C)(OC)[C@@H](O)[C@H](C)O2)[C@H](C)[C@@H](O[C@@H]2O[C@H](C)C[C@H](N(C)C(C)C)[C@H]2O)[C@](C)(O)C[C@@H](C)[C@H](OCC(N)=O)[C@H](C)[C@@H](O)[C@]1(C)O
Activity [1]: 92%
pEC50 (Motilin receptor): 7.28
MIC (Streptococcus pneumoniae [2]): > 128 µg/mL
inhibition at 300 µM (hERG (KCNH2) [3]): 51%
inhibition at 30 µM (hERG (KCNH2) [5]): 10%

CC[C@H]1OC(=O)[C@H](C)[C@@H](O[C@H]2C[C@@](C)(OC)[C@@H](O)[C@H](C)O2)[C@H](C)[C@@H](O[C@@H]2O[C@H](C)C[C@H](N(C)C3CCC3)[C@H]2O)[C@](C)(O)C[C@@H](C)[C@H](OCC(=O)NC)[C@H](C)[C@@H](O)[C@]1(C)O
pEC50 (Motilin receptor): 6.29
MIC (Streptococcus pneumoniae [2]): > 128 µg/mL
inhibition at 300 µM (hERG (KCNH2) [3]): 53%
inhibition at 30 µM (hERG (KCNH2) [5]): 12%
